Results as given in ChEMBL document CHEMBL1144425, “Design of benzophenone-containing photoactivatable linear vasopressin antagonists: pharmacological and photoreactive properties” (J Med Chem, 2005).
pKi: −log10 of the molar value.

The molecules below were run against Vasopressin V1a receptor (Rattus norvegicus, UniProt P30560) (assay: Binding affinity against rat vasopressin V1a receptor). Conditions: not given.
Vasopressin V1a receptor (Rattus norvegicus, UniProt P30560), sequence (P30560 whole entry): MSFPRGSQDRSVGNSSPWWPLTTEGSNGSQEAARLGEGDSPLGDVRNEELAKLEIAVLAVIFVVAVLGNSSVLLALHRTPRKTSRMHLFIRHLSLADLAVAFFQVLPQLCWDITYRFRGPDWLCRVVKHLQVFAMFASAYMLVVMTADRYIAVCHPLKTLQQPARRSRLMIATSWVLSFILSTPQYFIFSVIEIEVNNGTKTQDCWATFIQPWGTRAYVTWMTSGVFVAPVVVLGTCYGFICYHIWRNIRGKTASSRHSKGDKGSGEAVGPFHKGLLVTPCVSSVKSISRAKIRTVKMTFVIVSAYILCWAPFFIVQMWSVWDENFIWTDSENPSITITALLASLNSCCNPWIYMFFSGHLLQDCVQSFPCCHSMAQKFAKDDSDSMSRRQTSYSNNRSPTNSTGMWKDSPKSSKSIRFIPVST

| pKi | SMILES |
| --- | --- |
| 9.74 | COc1ccc(C[C@@H](NC(=O)CCCc2ccc(N=[N+]=[N-])cc2)C(=O)N[C@@H](Cc2ccccc2)C(=O)N[C@@H](CCC(N)=O)C(=O)N[C@@H](CC(N)=O)C(=O)N[C@@H](CCCNC(=N)N)C(=O)N2CCC[C@H]2C(=O)N[C@@H](CCCNC(=N)N)C(=O)N[C@@H](Cc2ccc(O)c(I)c2)C(N)=O)cc1 |

These molecules were tested against Vasopressin V1a receptor (Homo sapiens, UniProt P37288) (assay: Binding affinity against human vasopressin V1a receptor expressed in CHO cells). Conditions: not given.
Vasopressin V1a receptor (Homo sapiens, UniProt P37288), sequence (P37288 whole entry): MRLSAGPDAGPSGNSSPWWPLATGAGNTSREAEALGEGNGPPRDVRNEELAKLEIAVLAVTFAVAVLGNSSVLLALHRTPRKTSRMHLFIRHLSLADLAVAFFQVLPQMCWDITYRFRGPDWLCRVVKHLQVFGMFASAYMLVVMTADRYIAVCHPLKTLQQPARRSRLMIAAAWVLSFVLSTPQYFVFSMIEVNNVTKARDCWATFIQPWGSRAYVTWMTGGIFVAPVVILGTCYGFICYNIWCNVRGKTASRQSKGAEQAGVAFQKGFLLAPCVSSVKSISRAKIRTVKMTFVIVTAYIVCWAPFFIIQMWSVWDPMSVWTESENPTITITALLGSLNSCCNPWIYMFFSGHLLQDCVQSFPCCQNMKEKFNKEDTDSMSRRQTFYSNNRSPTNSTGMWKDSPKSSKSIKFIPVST
Type: cell-based
In short: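 Competition binding on membranes of CHO cells expressing the human V1a receptor (2 to 3 µg protein). Each compound was tested at 10^-12 to 10^-6 M against a radioiodinated linear antagonist (45-80 pM). Incubation was 1 h at 30 °C in 50 mM Tris, 5 mM MgCl2, pH 7.4, with 1 mg/mL BSA, in triplicate, then GF/C filtration. Data were fitted by nonlinear least-squares regression.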

| pKi | SMILES |
| --- | --- |
| 8.60 | N=C(N)NCCC[C@H](NC(=O)[C@@H]1CCCN1C(=O)[C@H](CCCNC(=N)N)NC(=O)[C@H](CC(N)=O)NC(=O)[C@H](CCC(N)=O)NC(=O)[C@H](Cc1ccccc1)NC(=O)[C@H](Cc1ccc(C(=O)c2ccccc2)cc1)NC(=O)Cc1ccccc1)C(=O)N[C@@H](Cc1ccc(O)c(I)c1)C(N)=O |
| 7.74 | COc1ccc(C[C@@H](NC(=O)c2ccc(C(=O)c3ccccc3)cc2)C(=O)N[C@@H](Cc2ccccc2)C(=O)N[C@@H](CCC(N)=O)C(=O)N[C@@H](CC(N)=O)C(=O)N[C@@H](CCCN=C(N)N)C(=O)N2CCC[C@H]2C(=O)N[C@@H](CCCN=C(N)N)C(=O)N[C@@H](Cc2ccc(O)c(I)c2)C(N)=O)cc1 |
| 9.10 | NC(=O)CC[C@H](NC(=O)[C@H](Cc1ccccc1)NC(=O)[C@@H](Cc1ccc(C(=O)c2ccccc2)cc1)NC(=O)Cc1ccccc1)C(=O)N[C@@H](CC(N)=O)C(=O)N[C@@H](CCCN=C(N)N)C(=O)N1CCC[C@H]1C(=O)N[C@@H](CCCN=C(N)N)C(=O)N[C@@H](Cc1ccc(O)c(I)c1)C(N)=O |

Same assay, conditions: cho

| pKi | SMILES |
| --- | --- |
| 7.62 | CC(=O)N[C@H](Cc1ccc(C(=O)c2ccccc2)cc1)C(=O)N[C@@H](Cc1ccccc1)C(=O)N[C@@H](CCC(N)=O)C(=O)N[C@@H](CC(N)=O)C(=O)N[C@@H](CCCNC(=N)N)C(=O)N1CCC[C@H]1C(=O)N[C@@H](CCCNC(=N)N)C(=O)N[C@@H](Cc1ccc(O)c(I)c1)C(N)=O |
| 5.83 | CC(=O)N[C@@H](Cc1ccc(C(=O)c2ccccc2)cc1)C(=O)N[C@@H](Cc1ccccc1)C(=O)N[C@@H](CCC(N)=O)C(=O)N[C@@H](CC(N)=O)C(=O)N[C@@H](CCCNC(=N)N)C(=O)N1CCC[C@H]1C(=O)N[C@@H](CCCNC(=N)N)C(=O)N[C@@H](Cc1ccc(O)c(I)c1)C(N)=O |
| 6.34 | COc1ccc(C[C@@H](NC(=O)C(N)Cc2ccc(C(=O)c3ccccc3)cc2)C(=O)N[C@@H](Cc2ccccc2)C(=O)N[C@@H](CCC(N)=O)C(=O)N[C@@H](CC(N)=O)C(=O)N[C@@H](CCCNC(=N)N)C(=O)N2CCC[C@H]2C(=O)N[C@@H](CCCNC(=N)N)C(=O)N[C@@H](Cc2ccc(O)c(I)c2)C(N)=O)cc1 (stereo not given in full) |
| 6.83 | N=C(N)NCCC[C@H](NC(=O)[C@@H]1CCCN1C(=O)[C@H](CCCNC(=N)N)NC(=O)[C@H](CC(N)=O)NC(=O)[C@H](CCC(N)=O)NC(=O)[C@H](Cc1ccccc1)NC(=O)[C@@H](N)Cc1ccc(C(=O)c2ccccc2)cc1)C(=O)N[C@@H](Cc1ccc(O)c(I)c1)C(N)=O |
| 7.70 | NC(=O)CC[C@H](NC(=O)[C@H](Cc1ccccc1)NC(=O)[C@H](N)Cc1ccc(C(=O)c2ccccc2)cc1)C(=O)N[C@@H](CC(N)=O)C(=O)N[C@@H](CCCN=C(N)N)C(=O)N1CCC[C@H]1C(=O)N[C@@H](CCCN=C(N)N)C(=O)N[C@@H](Cc1ccc(O)c(I)c1)C(N)=O |
| 6.94 | COc1ccc(C[C@@H](NC(=O)CNC(=O)c2ccc(C(=O)c3ccccc3)cc2)C(=O)N[C@@H](Cc2ccccc2)C(=O)N[C@@H](CCC(N)=O)C(=O)N[C@@H](CC(N)=O)C(=O)N[C@@H](CCCCN)C(=O)N2CCC[C@H]2C(=O)N[C@@H](CCCNC(=N)N)C(=O)N[C@@H](Cc2ccc(O)c(I)c2)C(N)=O)cc1 |
